According to the EternaBench riboswitch data:

System: MS2 coat protein
Test: apparent Kd, MS2 coat protein; higher = weaker binding; RNA-MaP array; FMN 200 µM where present
How it was run: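 Stalled E. coli RNA polymerase produced the designs on Illumina sequencing-chip clusters. SNAP-549-labelled MS2 coat protein was added from 0.7 or 1.5 nM, doubling to 3 µM, without and then with constant ligand, in 100 mM Tris-HCl pH 7.5, 80 mM KCl, 4 mM MgCl2, BSA, DTT, yeast tRNA and Tween-20. The apparent Kd is the median of filtered per-cluster fits of green signal normalised to red-channel RNA signal and control-cluster median Fmax.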

[1] = designed as: ON switch for flavin mononucleotide, no ligand
[2] = ligand present: flavin mononucleotide, designed as: ON switch for flavin mononucleotide
[3] = designed as: OFF switch for flavin mononucleotide, no ligand
[4] = ligand present: flavin mononucleotide, designed as: OFF switch for flavin mononucleotide

Sequence | apparent Kd [1] | apparent Kd [2] | apparent Kd [3] | apparent Kd [4]
GUGGUCAGACAUGAGGAUCACCCAUGUGGAAUAAAUAACACACAGGAUAUGUAAUAUAGGAUAUAACAGAAGGGUGGAUUGGUG | 318 nM | 168 nM | – | –
UGAAAUCAUGUAGGAUAUGCAUGGCGAAGCUACGCAGAAGGACAUGAGGAUCACCCAUGUUAUAGCUACCCAGCUCGGUGGCAA | – | – | 39.6 nM | 117 nM
UAUUUAAGAGGAUAUACAUGAGGAUCACCCAUGUGUGUCUAUACGCGUGAUUUUUCAUGUAGAAGGCUUGGGUA | – | – | 160 nM | 60.5 nM
GCACGGCAUGUAGGAUAUGCAUAGCAUUGCUAUGCAGAAGGACAUGAGGAUCACCCAUGUAUGUAUUCCAUACAAUUCCCGUGC | – | – | 5.86 nM | 12 nM
CGCUAAUAAAUAGUAAUAAUUGUACAGGAUAUGUUACAUGAGGAUCACCCAUGUAUUGGGUAAGAACAGAAGGGUAUAUUAGCG | – | – | 433 nM | 229 nM
CUAUGAACGAUAGGAUAUACUGAGGUUGAGUGGGUAGAAGGAUCGAUAGUGUAGAAGACAUGAGGAUCACCCAUGUUAUGGAUU | 505 nM | 318 nM | – | –
GCCUCACAUGAGGAUCACCCAUGUCAGGAUAUCUAACGCGAGGUGCAGGCACUUCGUGAGAGAAGGGACGUCAA | – | – | 20.3 nM | 34.4 nM
ACUUAUCAUGUAGGAUAUGCGUGGCGAAGCUAUGCAGAAGGACAUGAGGAUCACCCAUGUUUUAGCGUCUGCGUACAGAUGCGU | – | – | 54 nM | 192 nM
CGCAAUGAUAGAGGAUAUGUUUUACAUGAGGAUCACCCAUGUGUACAUGGAUUAAUAUAUAAGUAACAGAAGGCUAUUCAUGCG | – | – | 16.7 nM | 15.2 nM
CAGCGAAAGCUGAAUCUGUAGAGAGAGGAUAUACAAGAUAUCAUCCAUACAUGAGGAUCACCCAUGUAGAAGGCUCUCUACAGU | – | – | 5.03 nM | 7.23 nM
AAAUUUUGUCAAGGAUAUGUAUUAUUGAUUUGAAAACAUGAGGAUCACCCAUGUAUAUGGUGGGAACAGAAGGUGAAUAAGUAA | – | – | 202 nM | 236 nM
ACACAGCAAGGAUAUACAUGAGGAUCACCCAUGUGGUGGCCGUUACGGUAGGACUAGUGUAGAAGGUGCAGUGG | – | – | 519 nM | 177 nM
AGGAAACAUGAGGAUCACCCAUGUAAAAGGUGGUUAGGAUAUGCAAAAAGAAAAAGAAAAGCAGAAGGGACAAGAA | 561 nM | 635 nM | – | –
GGUGCGUAUGUGAGGAUAUGCUGGUCCUUGGCUCGGCAGAAGGCACAUGAGGAUCACCCAUGUGGUGUCGUGCC | – | – | 16.9 nM | 37.7 nM
AUACUCAUGUAAGGAUAUGCAGCCGUUUCGGCUGCAGAAGGUACUAUAAUACAUGAGGAUCACCCAUGUCUAUAAAAUAAAGAC | 60.6 nM | 41.5 nM | – | –
GGAUGACAAAGUCAUCCAUAACGAACAUGAGGAUCACCCAUGUAGGAUAUGCUACUCAAAGAGUAGCAGAAGGACAUGUGUCUU | – | – | 33.9 nM | 158 nM
UGUGCUAUGUAGAAGGCAGAUCUGAUUCAGAUCUGAGGAUAUACAUGAGGAUCACCCAUGUUAUGCACCAGCACGAGAGUGCAC | – | – | 7.89 nM | 17.1 nM
AAGACACAUGAGGAUCACCCAUGUCAAGAGAGACGAGGAUAUCUGAAAAAAAAAAAAAAAGGAGAAGGCGUGAAAA | 109 nM | 51.1 nM | – | –
AAGAGAGCAGGAUAUCGGUUUUGCGACAUGAGGAUCACCCAUGUGAGCCGAGUCCAACGCCGAGAAGGGCUAAAAU | – | – | 62.5 nM | 336 nM
AGUGUGUGGCAGGAUAUGCUAUUAAUUGGUGAAGCAGAAGGGUCUACAUGAGGAUCACCCAUGUAAGCGGUUGA | – | – | 39.7 nM | 190 nM
GCGUUCUUGUAGAAGGUACAUAAAAUCUAUUUUUAACACAUGAAACAUGAGGAUCACCCAUGUUGUAAGGAUAUACAUGAACGC | 7.03 nM | 5.88 nM | – | –
GCCAACUUAUGAGGAUAUGGCACCUUAUUGGUGCCAGAAGGCAUGUCAAUUGACAUGAGGAUCACCCAUGUAUUAUAGUUGGCA | 700 nM | 108 nM | – | –
AGAGAGAGACAGAAGGGCAAGCUCGAUUGCGGAGAAAGCGAUCGAGCUUGCAGGAUAUGUUGAACAUGAGGAUCACCCAUGUCA | 7.49 nM | 7.62 nM | – | –
AGAAACUAGGAGAAGGACAUAUGACCAAGACGAAACAUGAGGAUCACCCAUGUAGGAUAUCCUAGUUUCAGGAUCGUGAGAUCA | – | – | 5.47 nM | 7.97 nM
GUGUACAGAGGAUAUACAUAAGCAUGGAAACAUGCAUCUUCACAUGAGGAUCACCCAUGUAGAAGGCUGUACAC | – | – | 18.1 nM | 75.6 nM
UGUUGUAUUACAGGAUAUCUAGUAUUAUUAUUUAGAGAAGGGUAUUCACAUGAGGAUCACCCAUGUAUAUACGAGGAAGUUGUG | 38.2 nM | 40.1 nM | – | –
AGGAGGUUAGGAUAUGCUGCUCGUCACUUGCGUGAUGAGUAGCAGAAGGAACAUGAGGAUCACCCAUGUAAAGA | – | – | 29.7 nM | 35.1 nM
CCAGAUAUGUGAGGAUAUAUAGUGGAAUACACUAUAGAAGGUAUGUGAGAACAUGAGGAUCACCCAUGUCAUUGGAUAUCUGGA | 33.5 nM | 38.1 nM | – | –

Sequence | apparent Kd [1] | apparent Kd [2] | apparent Kd [3] | apparent Kd [4]
GCAAUGCCUGACAUGAGGAUCACCCAUGUUAGAUUGUUAUGUCAGGAUAUUGUCUAGAAACUAGACAAGAAGGGAUGCAUUGCU | 313 nM | 25.1 nM | – | –
UUGGAGUUCGUAGGAUAUGUAGGAUAUUCCUACAUGAGGAUCACCCAUGUUUACAUGGAAGAAGGACAGAAGGACGAGCUCCAU | 1580 nM | 16.2 nM | – | –
GGAUCGCAAGAAGAUCCAAUACGAACAUGAGGAUCACCCAUGUAGGAUAUGCUAGAAGAAGAGUAGCAGAAGGACAUGUGCCUU | – | – | 9.79 nM | 42.7 nM
UUGUUGUAUGUAGGAUAUGCAUAUUAUUAUUAUGCAGAAGGACAUGAGGAUCACCCAUGUAUAUUAUUAUUAUAUAUUAUAUAU | – | – | 30 nM | 49.3 nM
CUCAUGAGAGGAUAUACAUGAGGAUCACCCAUGUGGUCAUCUCCUCGGGCUCCAUUACGUAGAAGGCUCAUUUG | – | – | 41.4 nM | 88.4 nM
UAAAAUUUACGAGGAUAUCCAAAGGUAGACAUAGGAGAAGGCGUACAUGAGGAUCACCCAUGUACCAAUAAAUGGGUUUCUCAA | – | – | 20.8 nM | 57.8 nM
AGCUGUGGCCGAGGAUAUCACGAACCAUGGAAAACCAUGGAACUCAAACAUGAGGAUCACCCAUGUGAGAAGGCGGUCUCAGCA | – | – | 21.1 nM | 15.9 nM
UUCGUGCAGCUUUGCUGUACGCGUACAUGAGGAUCACCCAUGUAGGAUAUGGUAGGCCAAGCUUACUAGAAGGAUAUAGUGAUC | – | – | 95.5 nM | 88.7 nM
UAAAAGACUAGCAAAUAAGUUCCACAUGAGGAUCACCCAUGUCAGGAUAUGAGCAGCAAAGCUGCUCAGAAGGGAUAGCUAGUC | – | – | 6.45 nM | 6.39 nM
AGCGAACAUGAGGAUCACCCAUGUGAAAAACAUAGAGGAUAUGUCGCAUGCGUGUAAAAGACAGAAGGCUAUCGCG | 71.6 nM | 33.9 nM | – | –
GAGAAGAGUAUAGGAUAUUAAGAAACAUGAGGAUCACCCAUGUAGUGAGUGUGAGAAGGGUAGGAGGUGGUAGGAGGAUCCAGG | 22.3 nM | 16.4 nM | – | –
UAAUCUCAGAUAGGAUAUAUAGGAUAACUUAAGACCGAACAUGAGGAUCACCCAUGUGAUUAUUCGUAGAAGGAUCAAUGACCC | 119 nM | 119 nM | – | –
ACAGCGUGAGGAUAUACAUGAGGAUCACCCAUGUGUGGCAGGUUAUCCUGUCAUGAGUGUAGAAGGCACGCUGU | – | – | 30 nM | 90.7 nM
AAGUAACAUGAGGAUCACCCAUGUUAGGAUAUCUCGGCCACAGGAUCGCUGUGAAGCCAGAGAAGGAGCGGGUG | – | – | 175 nM | 186 nM
AAAUUUUGUCAAGGAUAUGUAUAAAAGAUAAGAAAACAUGAGGAUCACCCAUGUAUAUGGUGGGAACAGAAGGUGAAUAAGUAA | – | – | 185 nM | 158 nM
GCUAUAGAUGUAGGAUAUCAUAUAGAAGCUAUGUGAGAAGGACAUGAGGAUCACCCAUGUCAAUGGAUGGAGCGAAGUUAUGGC | – | – | 43.4 nM | 57.7 nM
UGUUGUAUUACAGGAUAUCUAUUAUUUUUAUUUAGAGAAGGGUAUUCACAUGAGGAUCACCCAUGUAUAUACGAGGAAGAUGUG | 91.5 nM | 107 nM | – | –
AAAUGCCUGUCGAUGCUCGACAUGAGGAUCACCCAUGUAUGGCAGGAUAUGCAGAACUGACUCGUGCAGAAGGGCUAUACCUAA | – | – | 8.06 nM | 24.7 nM
UGGUACUAGGGAGGAUAUGGGAAGAUACAUGAGGAUCACCCAUGUUUAAGAAUGCCGAGAGGCAAAUAGAAGGCCCUAGUACCU | 658 nM | 85.4 nM | – | –
GUAGGGUCAGGAUAUACGGGCGGGAGGAUGUAGUGGAGUUGGUAGAAGGGACAUGAGGAUCACCCAUGUGAGAA | – | – | 30.7 nM | 27.8 nM
UUGGACGUCUUAGGAUAUGUAGGAUAUUCCUACAUGAGGAUCACCCAUGUUGACAUGGAAGAAGGACAGAAGGACGAUGUCCAU | 418 nM | 11.2 nM | – | –
GAUUAACAUGAGGAUCACCCAUGUGAGGAUAUGGACUGGCUCACUUUUCGAUUCCCGUCUAGAAGGCGCAUUUU | – | – | 50.1 nM | 50.1 nM
CCCUCACAUGAGGAUCACCCAUGUCAGGAUAUGCGCGGCCAAAAGGGCUGCUAAGGCAGCAGAAGGGACGUGAA | – | – | 15.9 nM | 19.5 nM
UGACCCUGGAAGAGUGUUUAGACAUGAGGAUCACCCAUGUCUGAGGAUAUGCGGCAUCAAUAACAGCAGAAGGCAGACUUGGGU | – | – | 239 nM | 32.7 nM
UAACAGUUAGGAUAUACCAGGGUAUCCUCGCGGCGCCGAAAACAUGAGGAUCACCCAUGUAGAAGGAACCGUUU | – | – | 65 nM | 19.6 nM
GUGAUGAUCGAGAAGGCCACUACAUGAGGAUCACCCAUGUCGUGGUGUAUUGGAGGAUAUCGAUCGACGUCUUAUGAGGACAUA | – | – | 4.82 nM | 5.95 nM
AACCUACAUGAGGAUCACCCAUGUGAGGAUAUAUUGGUAUGGAUGUUAUUUUGUAGAGGUAGAAGGCGCGUGAU | – | – | 15.4 nM | 15.4 nM
